High-throughput results deposited in PubChem by several laboratories.
MT1-MMP act inh: MT1-MMP (human) activation inhibition; GFP/RFP ratio change, % at 20 µM; P50281; 360,000 compounds, 0.061% hits; HT1080 RFP-PRO-GFP cells, GFP/RFP ratio fluorescence, overnight; percent of plate control window, DMSO zero;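 active = GFP/RFP ratio change of at least 30% with cell ATP level not reduced by more than half and red fluorescence within 50% of control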
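Assay system: RFP-PRO-GFP reporter HT1080 cells; read-out basis: GFP/RFP fluorescence ratio; benchmarks: DMSO wells and RFP-L50D-GFP cells; doses: 20 µM single dose, 1% DMSO; schedule: overnight cell settling, then overnight compound exposure, 37 °C, 5% CO2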
SKN-1 inh: blocks SKN-1 activity in C. elegans. 360,000 compounds, 0.49% hits. C. elegans VP596 Pgst-4::GFP/RFP ratio, acrylamide-induced, 24 h. AID 624304. inhibition, % at 21.8 µM;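 active = interference check ratio from 0.5 to 1.5 plus GFP to RFP signal ratio inhibition reaching or exceeding a fixed threshold, cut at about 30% in these data, passing the limit was not always enough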
DDE Tn6 FP inh: DD(E)-Tn6 binding inhibition, primary FP screen | 370,000 compounds, 0.21% hits | Fibrin DD(E) TRITC-Tn6 fluorescence polarization displacement | inhibition, % at 8.3 µM | P02675;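 active = inhibition above a per-campaign cutoff: mean of compounds within control limits plus 3 SD, cut at about 15% in these data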
Target sequence (P02675 whole entry, looked up): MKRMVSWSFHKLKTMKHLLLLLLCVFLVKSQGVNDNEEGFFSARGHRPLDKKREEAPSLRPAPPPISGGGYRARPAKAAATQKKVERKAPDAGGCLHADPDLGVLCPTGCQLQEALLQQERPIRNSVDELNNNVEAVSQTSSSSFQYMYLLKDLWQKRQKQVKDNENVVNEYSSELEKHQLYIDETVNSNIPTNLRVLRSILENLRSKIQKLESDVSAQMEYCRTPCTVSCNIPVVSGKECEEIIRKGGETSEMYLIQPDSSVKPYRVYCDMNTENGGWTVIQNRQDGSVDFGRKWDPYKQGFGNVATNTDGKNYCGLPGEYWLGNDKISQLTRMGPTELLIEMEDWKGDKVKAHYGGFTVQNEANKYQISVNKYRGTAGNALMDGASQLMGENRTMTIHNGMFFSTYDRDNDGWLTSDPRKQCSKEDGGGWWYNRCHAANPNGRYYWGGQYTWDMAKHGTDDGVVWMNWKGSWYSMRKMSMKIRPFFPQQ
DDE Tn7 FP inh: disrupts Tn7 cyclic peptide binding to fibrin D-Dimer-E complex; FP displacement of FITC-Tn7 peptide from fibrin DD(E); 0% = median of compound wells per plate; inhibition, % at 8.3 µM; 370,000 compounds, 0.13% hits;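 active = inhibition above the mean of compounds falling within the control limits plus 3 SD of them, cut at about 14% in these data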
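Also added: labelled Tn7 tracer, 0.1 µM; Assay system: human fibrin DD(E) protein; Amount: 2 µM fibrin DD(E); Schedule: 10 min compound pre-incubation, 3 h probe incubation at room temperature; Repeats: one replicate per compound; Read-out basis: percent inhibition; Measured by: fluorescence polarization of the labelled Tn7 tracer.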
A number is an active result. Sampled rows, rich in hits. Any-hit rate of the full collection: about 0.84%.

How did O=C(Nc1ncccn1)c1ccc([N+](=O)[O-])cc1Cl do in these assays?
MT1-MMP act inh: inactive; SKN-1 inh: inactive; DDE Tn6 FP inh: inactive; DDE Tn7 FP inh: inactive

Results for O=C(Nc1ccc(Cl)cc1)C1Cc2c(-c3cccc(F)c3)ccnc2O1 (stereo not given) ?
MT1-MMP act inh: inactive; SKN-1 inh: inactive; DDE Tn6 FP inh: inactive; DDE Tn7 FP inh: inactive

What do the screens show for `COC(=O)c1nc(-c2ccc(C)cc2)oc1N(C)C`?
MT1-MMP act inh: inactive; SKN-1 inh: inactive; DDE Tn6 FP inh: inactive; DDE Tn7 FP inh: inactive

What do the screens show for `COc1ccc2c3c(cccc13)N(C)N=C2C`?
MT1-MMP act inh: inactive; SKN-1 inh: 40.9; DDE Tn6 FP inh: inactive; DDE Tn7 FP inh: inactive

What do the screens show for `Clc1ccc(Nc2ccc(-n3ccnc3)nn2)cc1Cl`?
MT1-MMP act inh: inactive; SKN-1 inh: 37; DDE Tn6 FP inh: inactive; DDE Tn7 FP inh: inactive

Results for CC(=O)N=C1SC2CS(=O)(=O)CC2N1c1ccccc1Cl (stereo not given) ?
MT1-MMP act inh: inactive; SKN-1 inh: inactive; DDE Tn6 FP inh: inactive; DDE Tn7 FP inh: inactive

What do the screens show for `Cn1c(=O)c(-c2ccccc2)nn2c3ccccc3nc12`?
MT1-MMP act inh: inactive; SKN-1 inh: inactive; DDE Tn6 FP inh: inactive; DDE Tn7 FP inh: inactive

How did Brc1ccc2nc(-c3ccccc3)c(Cc3ccsc3)n2c1 do in these assays?
MT1-MMP act inh: inactive; SKN-1 inh: 38; DDE Tn6 FP inh: inactive; DDE Tn7 FP inh: inactive

What do the screens show for `Clc1ccc(-c2cn3c(n2)-c2ccccc2C3)cc1Cl`?
MT1-MMP act inh: inactive; SKN-1 inh: 40; DDE Tn6 FP inh: inactive; DDE Tn7 FP inh: inactive

How did CCOc1cc(C(c2c(C)[nH][nH]c2=O)c2c(C)[nH][nH]c2=O)ccc1OS(=O)(=O)c1ccc(C)cc1 do in these assays?
MT1-MMP act inh: inactive; SKN-1 inh: 46; DDE Tn6 FP inh: inactive; DDE Tn7 FP inh: inactive

What do the screens show for `Cc1sc(NC(=O)c2ccco2)c(C(c2cccnc2)N2CCN(C)CC2)c1C` (stereo not given)?
MT1-MMP act inh: inactive; SKN-1 inh: inactive; DDE Tn6 FP inh: inactive; DDE Tn7 FP inh: inactive

What do the screens show for `COc1ccc(-n2nnnc2SC(C)C(N)=O)cc1` (stereo not given)?
MT1-MMP act inh: inactive; SKN-1 inh: inactive; DDE Tn6 FP inh: inactive; DDE Tn7 FP inh: inactive

What do the screens show for `NS(=O)(=O)c1ccc(N/N=C/c2cn(-c3ccccc3)nc2-c2cccs2)c([N+](=O)[O-])c1`?
MT1-MMP act inh: inactive; SKN-1 inh: inactive; DDE Tn6 FP inh: inactive; DDE Tn7 FP inh: inactive

What do the screens show for `c1ccc(-c2cc3c(N4CCCC4)ncnc3s2)cc1`?
MT1-MMP act inh: inactive; SKN-1 inh: inactive; DDE Tn6 FP inh: inactive; DDE Tn7 FP inh: inactive

How did COc1ccc(OCc2nnc(SCC(=O)NC3CC4CCC3C4)o2)cc1 (stereo not given) do in these assays?
MT1-MMP act inh: inactive; SKN-1 inh: inactive; DDE Tn6 FP inh: inactive; DDE Tn7 FP inh: inactive

What do the screens show for `CN(C)[C@H]1CCN(c2ccc3c(c2)OCCCN(C2CC2)S3(=O)=O)C1`?
DDE Tn6 FP inh: inactive; DDE Tn7 FP inh: inactive

Results for CC(=O)c1ccc(NC(=O)Cc2ccsc2)cc1 ?
MT1-MMP act inh: inactive; SKN-1 inh: inactive; DDE Tn6 FP inh: inactive; DDE Tn7 FP inh: inactive

How did C=CCNC(=O)CSc1nc2cc(C(=O)OCC)ccc2n1CC do in these assays?
MT1-MMP act inh: inactive; SKN-1 inh: inactive; DDE Tn6 FP inh: inactive; DDE Tn7 FP inh: inactive

How did COC(=O)c1ccn(CC(=O)NC2CCCCC2)n1 do in these assays?
MT1-MMP act inh: inactive; SKN-1 inh: inactive; DDE Tn6 FP inh: inactive; DDE Tn7 FP inh: inactive

Results for Nc1sc2c(c1C(=O)NCCc1ccccc1)CCC2 ?
MT1-MMP act inh: inactive; SKN-1 inh: inactive; DDE Tn6 FP inh: inactive; DDE Tn7 FP inh: inactive

What do the screens show for `COC(=O)[C@H](CC(C)C)NC(=O)NCCC1=CCCCC1`?
MT1-MMP act inh: inactive; SKN-1 inh: inactive; DDE Tn6 FP inh: inactive; DDE Tn7 FP inh: inactive

How did Clc1ccc(Nc2ncnc3c2cnn3-c2ccccc2)cc1 do in these assays?
MT1-MMP act inh: inactive; SKN-1 inh: 37.5; DDE Tn6 FP inh: inactive; DDE Tn7 FP inh: inactive

What do the screens show for `O=C1C(=Cc2ccccn2)CCc2ccccc21`?
MT1-MMP act inh: inactive; SKN-1 inh: 39; DDE Tn6 FP inh: inactive; DDE Tn7 FP inh: inactive

Results for CCC(C)C(N)C(=O)NC(CCC(=O)OCc1ccccc1)C(N)=O (stereo not given) ?
MT1-MMP act inh: inactive; SKN-1 inh: inactive; DDE Tn6 FP inh: inactive; DDE Tn7 FP inh: inactive

What do the screens show for `N#Cc1cc(-c2ccccc2)nn1-c1ccccc1`?
MT1-MMP act inh: inactive; SKN-1 inh: 35; DDE Tn6 FP inh: inactive; DDE Tn7 FP inh: inactive

How did C=CCOCCN(CC)CC do in these assays?
MT1-MMP act inh: inactive; SKN-1 inh: inactive; DDE Tn6 FP inh: inactive; DDE Tn7 FP inh: inactive

What do the screens show for `Cc1sc(NC(=O)c2ccco2)c(C(c2cccnc2)N2CCCC2)c1C` (stereo not given)?
MT1-MMP act inh: inactive; SKN-1 inh: 30; DDE Tn6 FP inh: inactive; DDE Tn7 FP inh: inactive

Results for O=[N+]([O-])c1ccc(N2CCc3ccccc3C2)cc1 ?
MT1-MMP act inh: inactive; SKN-1 inh: 44; DDE Tn6 FP inh: inactive; DDE Tn7 FP inh: inactive

What do the screens show for `FC(F)(F)c1cnc2c(-c3ccc(Cl)cc3Cl)noc2c1`?
MT1-MMP act inh: inactive; SKN-1 inh: 32.4; DDE Tn6 FP inh: inactive; DDE Tn7 FP inh: inactive

What do the screens show for `COc1cc(CNc2ncnc3c2ncn3[C@H]2CN(Cc3ccncc3)C[C@@H](CO)O2)cc(OC)c1OC`?
MT1-MMP act inh: inactive; SKN-1 inh: inactive; DDE Tn6 FP inh: inactive; DDE Tn7 FP inh: inactive

How did COc1ccc(-c2cc(-c3ccc(C)cc3)n[nH]2)c(O)c1 do in these assays?
MT1-MMP act inh: inactive; SKN-1 inh: 39; DDE Tn6 FP inh: inactive; DDE Tn7 FP inh: inactive

What do the screens show for `Cc1ccc(-c2cc(C(=O)N/N=C/c3c(C)nn(-c4ccccc4)c3C)[nH]n2)cc1`?
MT1-MMP act inh: inactive; SKN-1 inh: 47; DDE Tn6 FP inh: inactive; DDE Tn7 FP inh: inactive

How did Nn1c(SCC(=O)Nc2ccc(OCc3ccccc3)cc2)nnc1-c1cc(-c2ccccc2)n[nH]1 do in these assays?
DDE Tn6 FP inh: inactive; DDE Tn7 FP inh: inactive

How did CN(C)c1ccc(/C=C/c2ccc3c4ccccc4ccc3[n+]2-c2ccccc2)cc1 do in these assays?
MT1-MMP act inh: inactive; SKN-1 inh: inactive; DDE Tn6 FP inh: active; DDE Tn7 FP inh: inactive

What do the screens show for `O=C(Cn1nnc(-c2ccccc2F)n1)Nc1ccc2c(c1)OCCO2`?
MT1-MMP act inh: inactive; SKN-1 inh: inactive; DDE Tn6 FP inh: inactive; DDE Tn7 FP inh: inactive

What do the screens show for `O=C(CC1Sc2ccccc2NC1=O)NNc1cc(Cl)ccc1Cl` (stereo not given)?
MT1-MMP act inh: inactive; SKN-1 inh: 40; DDE Tn6 FP inh: inactive; DDE Tn7 FP inh: inactive

Results for CN(C)C(CNC(=O)c1cccc(S(=O)(=O)N2CCN(c3ccc(F)cc3)CC2)c1)c1ccccc1 (stereo not given) ?
MT1-MMP act inh: inactive; SKN-1 inh: 46; DDE Tn6 FP inh: inactive; DDE Tn7 FP inh: inactive

What do the screens show for `CN1C(=O)C[C@@](C#N)(C(=O)NCc2ccc3c(c2)OCO3)[C@H]1c1ccccc1`?
DDE Tn6 FP inh: inactive; DDE Tn7 FP inh: inactive

What do the screens show for `O=C1C=CC(=O)c2c(O)c(N3CCN(CCOCCO)CC3)c(Br)c(O)c21`?
MT1-MMP act inh: inactive; SKN-1 inh: 47; DDE Tn6 FP inh: 31; DDE Tn7 FP inh: inactive

How did FC(F)(F)c1cc(-c2ccccc2)nc(NCC2CCCO2)n1 (stereo not given) do in these assays?
MT1-MMP act inh: inactive; SKN-1 inh: inactive; DDE Tn6 FP inh: inactive; DDE Tn7 FP inh: inactive
